Experimental data published in paper PMC7658953 (ACS Omega, 2020).
≈ marks a conversion by molar mass, not a printed value. Where “and” joins values, the source holds several entries; their conditions need not be identical. Equal values may be shown once.

Assays:
MRSA ATCC 33591 [1] = test: In vitro resistance development, serial passage study; format: cell-based, Staphylococcus aureus; conditions: cation-adjusted MHB, ratio of MIC after passage to MIC before first passage
[2] = system: murine red blood cells (RBCs); test: Hemolytic activity; format: cell-based; conditions: 1 h
In short: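 Fresh murine RBCs washed twice in 35 mM PBS (150 mM NaCl, pH 7.4) and suspended at 4% (v/v). Mixed 1:1 with 2-fold serial dilutions of test compound in PBS and held 1 h at 37 °C. After centrifugation, supernatant diluted in PBS and hemoglobin read at 414 nm. Lysis % scaled between PBS and 0.1% Triton X-100 (100%). Duplicate wells, two days.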

MRSA ATCC 33591 [3] = test: MIC, broth microdilution; format: cell-based, Staphylococcus aureus
In short: (§1)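 Broth microdilution: mid-log cells washed, suspended in cation-adjusted MHB or TSB (0.25% glucose, 0.5% NaCl), and adjusted to 10^8 CFU/mL (OD600 0.5). Added to 2-fold serial dilutions of test compound in 0.2% BSA/0.01% acetic acid, final about 2–5 × 10^5 CFU/mL in polypropylene wells. Incubated 16–18 h at 37 °C, 180 rpm; A600 read. MIC = lowest concentration fully inhibiting growth. Duplicates on at least two days.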

MSSA ATCC 29213 [4] = test: MIC, broth microdilution; format: cell-based, Staphylococcus aureus
In short: as §1

S. aureus cells = test: MIC of palmitic acid, preliminary studies; format: cell-based; conditions: Staphylococcus aureus
[5] = system: MSSA ATCC 29213 and MRSA ATCC 33591; test: Killing kinetics of stationary phase cells in TSB medium, both strains pooled; format: cell-based, Staphylococcus aureus; conditions: 10 × MIC, 10^7 CFU/mL
In short: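 Adjusted to 10^7 CFU/mL (OD600 0.05) in the same medium and incubated at 37 °C with test compound at 30, 40 or 50 μM; vancomycin included as comparator. Aliquots taken at 15 and 30 min, 1, 2, 3 and 24 h, serially diluted and drop-plated; colonies counted after 16–18 h. Three independent runs.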

S. aureus biofilm = test: Inhibition of biofilm formation, both strains pooled; format: cell-based, Staphylococcus aureus; conditions: identical conditions, 24 h, TSB, MSSA and MRSA
In short: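 Overnight S. aureus diluted to 10^5 CFU/mL in TSB (0.25% glucose, 0.5% NaCl). Biofilms grown 24 h at 37 °C in polystyrene wells with 20 μM test compound. Biomass by crystal violet after two PBS washes, read at 570 nm. Metabolic activity by resazurin: plate sonicated 5 min at 40 kHz, 30 min dark at room temperature, ex 550/em 590 nm. Viable cells by scraping into PBS, sonicating, plating and counting after 16–18 h at 37 °C.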

MSSA ATCC 29213 [6] = test: Killing of stationary phase cells in PBS, colony count; format: cell-based, Staphylococcus aureus; conditions: 2 h, 10^5 CFU/mL stationary phase cells
In short: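 Stationary-phase cells washed once and resuspended in 10 mM PBS (150 mM NaCl, pH 7.4). Adjusted to about 10^8 CFU/mL (OD600 0.5), then diluted 10-fold serially to 10^5 CFU/mL. Exposed to test compound for 2 h at 37 °C, 180 rpm; aliquots diluted, plated and counted after overnight incubation at 37 °C. Bactericidal defined as >3 log reduction versus untreated control.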

[7] = system: 3T3 murine fibroblast cells; test: Cytotoxicity, MTT assay; format: cell-based; conditions: 2% Triton X-100, positive control
In short: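 3T3 murine fibroblasts seeded at 0.2 × 10^5 cells/well in DMEM with 10% FBS for 24 h to about 75% confluence. Exposed to 20 or 50 μM test compound in serum-free DMEM for 2 h at 37 °C, 5% CO2. Washed, then 0.1 mg/mL MTT for 2 h in the dark; formazan dissolved in DMSO and read at 570 nm. Survival % = OD570 sample/untreated × 100. Two independent runs in duplicate.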

[8] = system: stationary phase S. aureus cells; test: SEM and TEM of stationary phase cells; format: cell-based, Staphylococcus aureus; conditions: 20 μg/mL, positive control
[9] = Staphylococcus aureus, ATCC33591|MRSA
[10] = tryptic soy broth (0.25% glucose, 0.5% NaCl)
[11] = Staphylococcus aureus, ATCC29213|MSSA

O=C(O)c1cn(C2CC2)c2cc(N3CCNCC3)c(F)cc2c1=O [ciprofloxacin]
increase in MIC after 18 serial passages at sub-MIC concentrations (MRSA ATCC 33591 [1]): 66 fold

CC[C@H](C)[C@H](NC(=O)CN)C(=O)NCC(=O)N[C@@H](C)C(=O)N[C@H](C(=O)N[C@@H](CC(C)C)C(=O)N[C@@H](CCCCN)C(=O)N[C@H](C(=O)N[C@@H](CC(C)C)C(=O)N[C@H](C(=O)N[C@H](C(=O)NCC(=O)N[C@@H](CC(C)C)C(=O)N1CCC[C@H]1C(=O)N[C@@H](C)C(=O)N[C@@H](CC(C)C)C(=O)N[C@H](C(=O)N[C@@H](CO)C(=O)N[C@@H](Cc1c[nH]c2ccccc12)C(=O)N[C@H](C(=O)N[C@@H](CCCCN)C(=O)N[C@@H](CCCNC(=N)N)C(=O)N[C@@H](CCCCN)C(=O)N[C@@H](CCCNC(=N)N)C(=O)N[C@@H](CCC(N)=O)C(=O)N[C@@H](CCC(N)=O)C(N)=O)[C@@H](C)CC)[C@@H](C)CC)[C@@H](C)O)[C@@H](C)O)C(C)C)C(C)C [melittin]
HC50 (concentration that causes lysis of 50% of the RBCs) [2]: ≤ 3.9 µM

Cc1onc(-c2ccccc2)c1C(=O)N[C@@H]1C(=O)N2[C@@H]1SC(C)(C)[C@@H]2C(=O)O [oxacillin]
MIC (MRSA ATCC 33591 [3]; [9]): 134 µM to 268 µM and 56.8 µg/mL to 114 µg/mL
MIC (MRSA ATCC 33591 [3]; [10]): 134.1–268.3 μM and 56.8–113.6 μg/mL
MIC (MSSA ATCC 29213 [4]; [11]): < 0.8 µM and < 0.35 µg/mL
MIC (MSSA ATCC 29213 [4]; [10]): < 0.8 μM and < 0.35 μg/mL

CCCCCCCCCCCCCCCC(=O)O [palmitic acid]
MIC (S. aureus cells): > 50 µM

CN[C@H](CC(C)C)C(=O)N[C@H]1C(=O)N[C@@H](CC(N)=O)C(=O)N[C@H]2C(=O)N[C@H]3C(=O)N[C@H](C(=O)N[C@H](C(=O)O)c4cc(O)cc(O)c4-c4cc3ccc4O)[C@H](O)c3ccc(c(Cl)c3)Oc3cc2cc(c3O[C@@H]2O[C@H](CO)[C@@H](O)[C@H](O)[C@H]2O[C@H]2C[C@](C)(N)[C@H](O)[C@H](C)O2)Oc2ccc(cc2Cl)[C@H]1O [vancomycin]
log reduction in the cell count ([5]; 24 h, range over MSSA and MRSA): 3.4–4.4 log
cell viability ([5]; up to 3 h): did not affect the cell viability
MIC (MRSA ATCC 33591 [3]; [9]): 0.48 to 0.96 µM (≈ 0.696 to 1.39 µg/mL)
MIC (MRSA ATCC 33591 [3]; [10]): 0.48−0.96 μM
increase in MIC after 18 serial passages at sub-MIC concentrations (MRSA ATCC 33591 [1]): 8 fold
log reduction in the viable cell count of the biofilm (S. aureus biofilm): ≥ 4.8 log
reduction of biofilm biomass (crystal violet) (S. aureus biofilm): ≥ 98.32 ± 0.95%
reduction of metabolic activity in the biofilm (resazurin) (S. aureus biofilm): 100%
MIC (MSSA ATCC 29213 [4]; [11]): 0.48 µM (≈ 0.696 µg/mL)
MIC (MSSA ATCC 29213 [4]; [10]): 0.48 µM (≈ 0.696 µg/mL)

Ac-H^6-F^7-R^8-W^9-G^10-K^11-P^12-V^13-NH2 [α-MSH(6-13)]
log reduction in viable cell count (MSSA ATCC 29213 [6]; 20 μM): ~2 log
log reduction in viable cell count (MSSA ATCC 29213 [6]; 50 μM): ~2 log

Ac-K^11-P^12-V^13-NH2 [α-MSH(11-13)]
log reduction in viable cell count (MSSA ATCC 29213 [6]; 150 μM): 0.7 log

Triton X-100
reduction in survival of the cells relative to untreated growth control [7]: 52.8%

gramicidin D
bacterial morphology and surface integrity in SEM and TEM [8]: presence of cell debris, dents on the surface, and loss in shape of the cells
